Test results published in ChEMBL document CHEMBL1134834, “Quinoxalinylethylpyridylthioureas (QXPTs) as potent non-nucleoside HIV-1 reverse transcriptase (RT) inhibitors. Further SAR studies and identification of a novel orally bioavailable hydrazine-based antiviral agent” (J Med Chem, 2001).

Tests used:
NIH3T3 = experiment: Cytotoxicity on 3T3 fibroblasts (3T3F) murine cell line (O.D.=0.131+/-0.014); format: functional; conditions: Mus musculus, read-out: TC50 (the source's name)
CEM-SS [1] = experiment: Concentration which produces a 50% survival of HIV-1 infected cells relative to uninfected control CEM-SS cells (in vitro anti-HIV activity); format: functional, cell-based; conditions: Homo sapiens
Method in brief: (§1)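 CEM-SS T4 lymphocytes infected with wild-type HIV-1. Protection from virus-induced cell death is scored against an AZT-treated positive control run under identical conditions. […] SI = IC50/EC50.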

CEM-SS [2] = experiment: Concentration which results in 50% survival of uninfected untreated control CEM-SS cells (cytotoxicity of the compound); format: functional, cell-based; conditions: Homo sapiens, read-out: IC50 (the source's name)
C8166 = experiment: Concentration which results in 50% survival of uninfected untreated control C8166 cells (cytotoxicity of the compound); format: functional, cell-based; conditions: Homo sapiens
Method in brief: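 Toxicity in uninfected C8166 cells by MTT reduction to formazan, read spectrophotometrically.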

[3] = system: Human immunodeficiency virus 1; experiment: Concentration which produces a 50% survival of HIV-1 infected cells relative to uninfected control C8166 cells; format: functional, organism-based; conditions: Human immunodeficiency virus 1, C8166
Daudi = experiment: Cytotoxicity on Daudi Human(DH) cell line (O.D.=0.129+/-0.018); format: functional; conditions: read-out: TC50 (the source's name)
Mus musculus = species on record: Mus musculus; experiment: Cytotoxicity on NSO murine cell line (O.D.=0.125+/-0.015); format: functional; conditions: read-out: TC50 (the source's name)
[4] = molecular target: T1, Human immunodeficiency virus type 1 reverse transcriptase (Human immunodeficiency virus 1, UniProt Q72547); experiment: Inhibition of HIV-1 Mutant HIV-1 RT enzymes containing the single amino acid substitution […]
[5] = molecular target: Human immunodeficiency virus type 1 reverse transcriptase (Human immunodeficiency virus 1, UniProt Q72547, V106A); experiment: Inhibition of HIV-1 Mutant HIV-1 RT enzymes containing the single amino acid substitution V106A
[6] = molecular target: Human immunodeficiency virus type 1 reverse transcriptase (Human immunodeficiency virus 1, UniProt Q72547, Y181I); experiment: Inhibition of HIV-1 Mutant HIV-1 RT enzymes containing the single amino acid substitution Y181I
[7] = molecular target: Human immunodeficiency virus type 1 reverse transcriptase (Human immunodeficiency virus 1, UniProt Q72547, Y188L); experiment: Inhibition of HIV-1 Mutant HIV-1 RT enzymes containing the single amino acid substitution Y188L
[8] = molecular target: T1, Human immunodeficiency virus type 1 reverse transcriptase; experiment: Inhibition of HIV-1 wild-type RT
[9] = (§2) Cytotoxicity on normal human lymphocytes(HL) (O.D.=0.114+/-0.01); format: functional; conditions: read-out: TC50 (the source's name)
[10] = Selectivity index was (IC50/EC50) determined in C8166 cells; format: functional
[11] = Selectivity index (IC50/EC50) was determined in CEM-SS cells; format: functional
Method in brief: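 CEM-SS (T4 lymphocyte) cells infected with wild-type HIV-1 were scored for protection from virus-induced cell death. […] SI = IC50/EC50. An AZT-treated positive control was run in parallel under identical conditions.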

[12] = molecular target: Human immunodeficiency virus type 1 reverse transcriptase (Human immunodeficiency virus 1, UniProt Q72547, K103N); experiment: Inhibition of HIV-1 Mutant HIV-1 RT enzymes containing the single amino acid substitution K103N
[13] = Selectivity index was determined in C8166 cells; format: functional
Method in brief: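 C8166 CD4+ T-cell line (HTLV-I genome, only tat expressed) acutely infected with lymphocytotropic HIV-1 IIIB. […] Read-out is HIV-p24 antigen in supernatants. AZT positive control was run at the same time. SI = IC50/EC50.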

[14] = Selectivity index was determined in CEM-SS cells; format: functional; method in brief: as §1
[15] = as §2; conditions: read-out: TC50 (the source's name)

SMILES	CC50 (NIH3T3) [µM]	EC50 (CEM-SS [1]) [µM]	CC50 (CEM-SS [2]) [µM]	IC50 (C8166) [µM]	EC50 [3] [µM]	CC50 (Daudi) [µM]	CC50 (Mus musculus) [µM]	Ki [4] [µM]	Ki [5] [µM]	Ki [6] [µM]	Ki [7] [µM]	Ki [8] [µM]	CC50 [9] [µM]	SI [10]	SI [11]	Ki [12] [µM]	SI [13]	SI [14]	CC50 [15] [µM]
Fc1cccc2c1nc(OCCNC(=S)Nc1ccc(Br)cn1)c1cccn12	> 1000	0.0029	> 2	125	0.02	> 1000	> 1000	0.15	0.029	0.3	0.7	0.058	> 1000	6250	>690	0.35	–	–	–
O=c1c2cccn2c2c(F)cccc2n1CCNC(=S)Nc1ccc(Br)cn1	500	0.0019	> 2	21	0.2	510	520	0.8	0.06	0.9	0.2	0.04	–	–	–	0.4	105	>110	510
